Measured values: article PMC7395490 (Proceedings of the National Academy of Sciences of the …, 2020)
“And” between values parts separate entries of the source, which are not always exact repeats. Equal entries are not always repeated. “Also recorded” adds a separate entry of the source. Where two headings read alike, the source gives them in different places.

Tests used:
[1] = system: HCT116 xenograft tumors; assay: Efficacy experiment 1: tumor volume, i.p. dosing; assay type: in vivo, NSG mice; details: for tumor volumes at conclusion of study: day 28, Rh-PPO vs oxaliplatin 7.5 mpk i.p.
Procedure, shortened: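 NSG mice (23 to 34 g) were given 2.5 × 10^6 HCT116 cells in 100 μL McCoy's 5A with 10% FBS, s.c. in the right flank. At ~100 mm3 (11 to 12 d), mice were randomized (10 to 13/group). Test compound in saline was given i.p. three or four times weekly. Vehicle was 0.9% NaCl. Platinum reference in 5% dextrose was given i.p. twice weekly. Mice also received 2 mL s.c. saline twice weekly. Calipers twice weekly; TV = W2L/2.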

[2] = system: HCT116 xenograft tumors; assay: Survival rate and cause of death, efficacy experiment 1; assay type: in vivo, NSG mice
Procedure, shortened: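 HCT116 s.c. xenograft NSG mice received i.p. vehicle, test compound or platinum reference plus s.c. saline hydration; n = 10 to 13 per group. Mice were removed when found dead, when declining health required killing, or when tumor diameter exceeded 15 mm. Survival versus starting number gave Kaplan–Meier curves. ILS = (DaysT – DaysC)/DaysC against vehicle controls.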

[3] = Rhodium and platinum content of tissues after i.p. treatment; assay type: in vivo, NSG mice; details: Rh-PPO 1 mpk, oxaliplatin 7.5 mpk i.p.
[4] = cited from earlier work
[5] = system: HCT116O MMR-deficient cells; details: cited from earlier work; for IC50: HCT116O MMR-deficient cells
[6] = Aqueous solubility; assay type: physicochemical
[7] = First mouse experiments exploring the administration route; assay type: in vivo
[8] = Stability in rat liver microsomes; assay type: in vitro ADME
[9] = Plasma pharmacokinetics after i.p. dose; assay type: in vivo, NSG mice; details: for AUC0–8 h / Cmax / t1/2: mouse plasma
Procedure, shortened: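 After the final i.p. dose (0.5 or 1 mpk) in xenograft-bearing NSG mice, blood was taken by cardiac puncture at 0.5, 1, 2, 4 and 8 h (three mice/group/time) into heparinized vials on ice. Plasma was spun at 15,000 × g, 5 min, RT, and stored at −80 °C. Proteins were precipitated with acetonitrile containing a rhodium-complex internal standard. Intact complex was measured by LC-MS/MS; AUC0–8 h came from the concentration curve.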

[10] = system: CRC cell lines; details: on average across CRC cell lines; cited from earlier work
[11] = Histological analyses of collected tissues; assay type: in vivo, NSG mice; details: Rh-PPO-treated mice, i.p.
[12] = Stability in rat plasma; assay type: in vitro ADME
[13] = system: HCT116 xenograft tumors; assay: Intratumoral efficacy experiment; assay type: in vivo, NSG mice; details: 1 mpk intratumoral
[14] = Mouse body weights during i.p. treatment; assay type: in vivo, NSG mice; details: Rh-PPO treatment groups, both i.p. schedules
[15] = system: NSG mice; assay: Maximum tolerated dose; assay type: in vivo; details: for start of notable symptoms of distress and inactivity: mice killed before end of 10-d study
Procedure, shortened: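 Weighed NSG mice received test compound dissolved in saline i.p. at 1, 2, 5 or 15 mpk, once daily for 10 consecutive days. Clinical observations and body weights were recorded daily. Surviving animals were killed with carbon dioxide at study end.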

O=C1[O][Pt]2([NH][C@@H]3CCCC[C@H]3[NH]2)[O]C1=O [oxaliplatin, reference compound]
tumor volumes at conclusion of study [1]: statistically similar tumor volumes | mouse deaths: found dead in cage ([2]; 7.5 mpk i.p.): 45.5% | distribution of metal among organs [3]: platinum was distributed evenly | half-life [4]: 0.235 h | IC50 [5]: 27.5 µM

[Rh(chrysi)(phen)(2-(pyridine-2-yl)propan-2-ol]Cl2 [Rh-PPO]
aqueous solubility [6]: high aqueous solubility | reduction in tumor volume relative to vehicle ([1]; Rh-PPO treatment groups (0.5 and 1 mpk i.p.), day 21, efficacy experiment 1): 25 ± 2.7% and 25% | tumor volumes at conclusion of study [1]: statistically similar tumor volumes | tolerability of i.v. administration ([7]; 20 mpk i.v.): not well tolerated | oral bioavailability ([7]; oral): zero oral bioavailability | stability in rat liver microsomes [8]: up to 4 h | increase in life span (ILS) relative to vehicle ([2]; Rh-PPO 0.5/1 mpk, oxaliplatin 7.5 mpk i.p.): 12% | mice killed due to poor health and inactivity ([2]; Rh-PPO 1 mpk, oxaliplatin 7.5 mpk i.p.): 10% | mice that died due to tumors reaching maximum allowable size (15 mm) ([2]; both Rh-PPO treatment groups): 90% | distribution of metal among organs [3]: accumulation of rhodium most significantly in the liver | AUC0–8 h ([9]; 0.5 mpk i.p.): 1.31 µM·h | Cmax ([9]; 0.5 mpk i.p.): 450 nM | t1/2 ([9]; 0.5 mpk i.p.): 1.11 h | exposure level (Cmax) relative to in vitro cell IC50 of 250 nM ([9]; 1 mpk i.p.): ~2.5 fold | AUC0–8 h ([9]; 1 mpk i.p.): 1.52 µM·h | Cmax ([9]; 1 mpk i.p.): 650 nM | t1/2 ([9]; 1 mpk i.p.): 1.79 h | time to peak plasma concentration ([9]; i.p. dosing, 0.5 and 1 mpk): ≤ 30 min | Cmax ([9]; read-out: maximum plasma concentration (Cmax), 1 mpk i.p.): 650 nM | potency relative to cisplatin [10]: five times more potent | IC50 [5]: 0.25 µM | cytotoxicity toward HCT116O compared to HCT116N cells ([5]; MMR-deficient HCT116O vs matched MMR-proficient HCT116N): highly potent and selective cytotoxicity | organ morphology (histology) [11]: normal organ morphology | stability in rat plasma [12]: up to 4 h | toxicity of intratumoral administration [13]: significant systemic toxicity; also recorded: unacceptably toxic | significant mouse weight loss (more than 15% of original body weight) [14]: neither treatment schedule resulted in significant mouse weight loss | body weight change in MTD study ([15]; 1, 2, 5 mpk i.p. daily): lost body weight in a dose-dependent manner | clinical observations ([15]; 1 mpk i.p. daily for 10 d): only mild symptoms of distress; also recorded: tolerated over a 10-d period with minor indications of systemic toxicity | start of notable symptoms of distress and inactivity ([15]; 2 mpk i.p. daily): 4 days | start of notable symptoms of distress and inactivity ([15]; 5 mpk i.p. daily): 2 days
